Experimental data published in ChEMBL document CHEMBL1157378, “Role for cell density in antifungal drug resistance in Candida albicans biofilms” (2007).

Columns and labels:
Assay type in all cases: functional
Candida albicans [1] = assay: Antimicrobial activity against Chk1 deficient Candida albicans CHK21 at planktonic cell density of 10^3 cells/ml after 48 hrs by XTT assay; settings: CHK21, 48 h
Method in brief: (§1)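 YNB-grown yeast (50 mM glucose, room temperature, shaken, to ~2 x 10^8 cells/ml) washed into MOPS-buffered RPMI 1640 with L-glutamine and set to the stated density. Exposed to twofold serial drug dilutions (1,024 to 0.0313 µg/ml) at 37°C, 48 h (caspofungin 24 h), with drug-free controls. Read-out: XTT (0.5 g/liter) plus 1 µM menadione, formazan at 490 nm.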

Candida albicans [2] = assay: Antimicrobial activity against Candida albicans FH1 at planktonic cell density of 10^8 cells/ml after 48 hrs by XTT assay; settings: FH1, 48 h; method in brief: as §1
Candida albicans [3] = assay: Antimicrobial activity against Candida albicans FH1 dissociated biofilms at cell density of 10^3 cells/ml after 48 hrs by XTT assay; settings: FH1, 48 h
Method in brief: (§2)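 Polystyrene-well biofilms (48 h, 37°C) washed, then broken up in 100 µl RPMI by scraping and aspiration. Cells used undiluted (about 2 x 10^8 cells/ml equivalent) or adjusted by A600 against a hemacytometer-calibrated yeast standard curve. Drug exposure at 37°C for 48 h (caspofungin 24 h), then XTT/menadione read at 490 nm.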

Candida albicans [4] = assay: Antimicrobial activity against Cdr1, Cdr2 and Mdr1 deficient Candida albicans DSY1050 at planktonic cell density of 10^8 cells/ml after 48 hrs by XTT assay; settings: DSY1050, 48 h; method in brief: as §1
Candida albicans [5] = assay: Antimicrobial activity against Candida albicans SC5314 biofilms upto 12 hrs by XTT assay; settings: SC5314, 12 h
Method in brief: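 SC5314 biofilm development followed over 72 h in polystyrene wells. At intervals the developing biofilm was exposed to fluconazole or amphotericin B, and metabolic activity was read by XTT/menadione reduction at 490 nm.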

Candida albicans [6] = assay: Antimicrobial activity against Candida albicans FH1 intact biofilms after 48 hrs by XTT assay; settings: FH1, 48 h
Method in brief: (§3)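 Biofilm seeded at 1 x 10^6 cells/ml in RPMI in polystyrene microtiter wells and grown 48 h at 37°C in a moist chamber. Washed once and drug added to the same well (twofold dilutions, 1,024 to 0.0313 µg/ml) for 48 h at 37°C (caspofungin 24 h). Read-out: XTT/menadione reduction at 490 nm.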

Candida albicans [7] = assay: Antimicrobial activity against Candida albicans SC5314 biofilms after 24 hrs by XTT assay; settings: SC5314, 24 h
Method in brief: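 Intact biofilms formed from 1 x 10^6 cells/ml in RPMI in polystyrene microtiter wells, 48 h at 37°C in a moist chamber, then washed once and covered with 100 µl RPMI. A twofold drug series was added in the same well for 24 h at 37°C. Metabolic activity was read by XTT (0.5 g/liter, 1 µM menadione, up to 2 h) at 490 nm.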

Candida albicans [8] = assay: Antimicrobial activity against Candida albicans FH1 dissociated biofilms at cell density of 10^8 cells/ml after 48 hrs by XTT assay; settings: FH1, 48 h; method in brief: as §2
Candida albicans [9] = assay: Antimicrobial activity against Candida albicans GDH2346 at planktonic cell density of 10^3 cells/ml after 48 hrs by XTT assay; settings: GDH2346, 48 h; method in brief: as §1
Candida albicans [10] = assay: Antimicrobial activity against Candida albicans SC5314 dissociated biofilms at cell density of 10^3 cells/ml after 48 hrs by XTT assay; settings: SC5314, 48 h; method in brief: as §2
Candida albicans [11] = assay: Antimicrobial activity against Cdr1, Cdr2 and Mdr1 deficient Candida albicans DSY1050 dissociated biofilms at cell density of 10^3 cells/ml after 48 hrs by XTT assay; settings: DSY1050, 48 h; method in brief: as §2
Candida albicans [12] = assay: Antimicrobial activity against fluconazole-resistant Candida albicans FH5 intact biofilms after 48 hrs by XTT assay; settings: FH5, 48 h; method in brief: as §3
Candida albicans [13] = assay: Antimicrobial activity against fluconazole-resistant Candida albicans FH5 at planktonic cell density of 10^8 cells/ml after 48 hrs by XTT assay; settings: FH5, 48 h; method in brief: as §1
Candida albicans [14] = assay: Antimicrobial activity against Chk1 deficient Candida albicans CHK21 dissociated biofilms at cell density of 10^3 cells/ml after 48 hrs by XTT assay; settings: CHK21, 48 h; method in brief: as §2
Candida albicans [15] = assay: Antimicrobial activity against fluconazole-resistant Candida albicans FH5 dissociated biofilms at cell density of 10^3 cells/ml after 48 hrs by XTT assay; settings: FH5, 48 h; method in brief: as §2
Candida albicans [16] = assay: Antimicrobial activity against Candida albicans FH1 at planktonic cell density of 10^3 cells/ml after 48 hrs by XTT assay; settings: FH1, 48 h; method in brief: as §1
Candida albicans [17] = assay: Antimicrobial activity against fluconazole-resistant Candida albicans FH5 at planktonic cell density of 10^3 cells/ml after 48 hrs by XTT assay; settings: FH5, 48 h; method in brief: as §1
Candida albicans [18] = assay: Antimicrobial activity against Chk1 deficient Candida albicans CHK21 dissociated biofilms at cell density of 10^8 cells/ml after 48 hrs by XTT assay; settings: CHK21, 48 h; method in brief: as §2
Candida albicans [19] = assay: Antimicrobial activity against Candida albicans assessed as cell viability at cell density of 2 x 10^4 cells/ml preincubated for 1 hr
Candida albicans [20] = assay: Antimicrobial activity against Candida albicans SC5314 dissociated biofilms at cell density of 10^8 cells/ml after 48 hrs by XTT assay; settings: SC5314, 48 h; method in brief: as §2
Candida albicans [21] = assay: Antimicrobial activity against Candida albicans GDH2346 dissociated biofilms at cell density of 10^3 cells/ml after 48 hrs by XTT assay; settings: GDH2346, 48 h; method in brief: as §2
Candida albicans [22] = assay: Antimicrobial activity against Candida albicans GDH2346 at planktonic cell density of 10^8 cells/ml after 48 hrs by XTT assay; settings: GDH2346, 48 h; method in brief: as §1
Candida albicans [23] = assay: Antimicrobial activity against Candida albicans GDH2346 intact biofilms after 48 hrs by XTT assay; settings: GDH2346, 48 h; method in brief: as §3
Candida albicans [24] = assay: Antimicrobial activity against Candida albicans GDH2346 dissociated biofilms at cell density of 10^8 cells/ml after 48 hrs by XTT assay; settings: GDH2346, 48 h; method in brief: as §2
Candida albicans [25] = assay: Antimicrobial activity against Cdr1, Cdr2 and Mdr1 deficient Candida albicans DSY1050 at planktonic cell density of 10^3 cells/ml after 48 hrs by XTT assay; settings: DSY1050, 48 h; method in brief: as §1
Candida albicans [26] = assay: Antimicrobial activity against Candida albicans SC5314 intact biofilms after 48 hrs by XTT assay; settings: SC5314, 48 h; method in brief: as §3
Candida albicans [27] = assay: Antimicrobial activity against Cdr1, Cdr2 and Mdr1 deficient Candida albicans DSY1050 dissociated biofilms at cell density of 10^8 cells/ml after 48 hrs by XTT assay; settings: DSY1050, 48 h; method in brief: as §2
Candida albicans [28] = assay: Antimicrobial activity against Candida albicans SC5314 at planktonic cell density of 10^8 cells/ml after 48 hrs by XTT assay; settings: SC5314, 48 h; method in brief: as §1
Candida albicans [29] = assay: Antimicrobial activity against Cdr1, Cdr2 and Mdr1 deficient Candida albicans DSY1050 intact biofilms after 48 hrs by XTT assay; settings: DSY1050, 48 h; method in brief: as §3
Candida albicans [30] = assay: Antimicrobial activity against Chk1 deficient Candida albicans CHK21 at planktonic cell density of 10^8 cells/ml after 48 hrs by XTT assay; settings: CHK21, 48 h; method in brief: as §1
Candida albicans [31] = assay: Antimicrobial activity against Candida albicans SC5314 at planktonic cell density of 10^3 cells/ml after 48 hrs by XTT assay; settings: SC5314, 48 h; method in brief: as §1
Candida albicans [32] = assay: Antimicrobial activity against fluconazole-resistant Candida albicans FH5 dissociated biofilms at cell density of 10^8 cells/ml after 48 hrs by XTT assay; settings: FH5, 48 h; method in brief: as §2
Candida albicans [33] = assay: Antimicrobial activity against Chk1 deficient Candida albicans CHK21 intact biofilms after 48 hrs by XTT assay; settings: CHK21, 48 h; method in brief: as §3

C[C@@H]1[C@H](O)[C@@H](C)/C=C/C=C/C=C/C=C/C=C/C=C/C=C/[C@H](O[C@@H]2O[C@H](C)[C@@H](O)[C@H](N)[C@@H]2O)C[C@@H]2O[C@](O)(C[C@@H](O)C[C@@H](O)[C@H](O)CC[C@@H](O)C[C@@H](O)CC(=O)O[C@H]1C)C[C@H](O)[C@H]2C(=O)O [AMPHOTERICIN B]
0.5 µg/mL: MIC80 (Candida albicans [10]) | MIC80 (Candida albicans [21])
0.25 µg/mL: MIC80 (Candida albicans [11]) | MIC80 (Candida albicans [14]) | MIC80 (Candida albicans [15]) | MIC80 (Candida albicans [17]) | MIC80 (Candida albicans [25])
32 µg/mL: MIC80 (Candida albicans [23])
> 8 µg/mL: MIC80 (Candida albicans [7])
> 32 µg/mL: MIC80 (Candida albicans [2]) | MIC80 (Candida albicans [4]) | MIC80 (Candida albicans [6]) | MIC80 (Candida albicans [8]) | MIC80 (Candida albicans [12]) | MIC80 (Candida albicans [13]) | MIC80 (Candida albicans [18]) | MIC80 (Candida albicans [20]) | MIC80 (Candida albicans [22]) | MIC80 (Candida albicans [24]) | MIC80 (Candida albicans [26]) | MIC80 (Candida albicans [27]) | MIC80 (Candida albicans [28]) | MIC80 (Candida albicans [29]) | MIC80 (Candida albicans [30]) | MIC80 (Candida albicans [32]) | MIC80 (Candida albicans [33])
0.125 µg/mL: MIC80 (Candida albicans [1]) | MIC80 (Candida albicans [3]) | MIC80 (Candida albicans [5]) | MIC80 (Candida albicans [9]) | MIC80 (Candida albicans [16]) | MIC80 (Candida albicans [31])
80%: Activity (Candida albicans [19])
